From ChEMBL document CHEMBL4028911, “Discovery of a Small-Molecule Bromodomain-Containing Protein 4 (BRD4) Inhibitor That Induces AMP-Activated Protein Kinase-Modulated Autophagy-Associated Cell Death in Breast Cancer” (J Med Chem, 2017)
Calls of active or inactive are those of the source. No cut-off for these calls is given here.

Columns and labels:
[1] = molecular target: T1, Bromodomain-containing protein 4 (Homo sapiens, UniProt O60885); test: Inhibition of BRD4 interaction with AMPK in human MCF7 cells at 1.5 uM by co-immunoprecipitation assay; format: cell-based
Summary of the method: (§1)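 Cells lysed in RIPA buffer (40 mM Tris-HCl pH 7.5, 150 mM NaCl, 0.5% NP-40, 5% glycerol, 10 mM NaF, protease inhibitors). Lysates incubated overnight at 4 °C with BRD4 or p53 antibody plus protein A/G beads, washed 3 times, resolved on 10% SDS-PAGE and blotted for AMPKα or p53.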

[2] = tested on: MCF7; test: Antitumor activity against human MCF7 cells xenografted in nude BALB/c mouse assessed as tumor growth inhibition at 25 to 100 mg/kg, ig administered once a day for 24 days measured every 3 days relative to control; format: functional
Summary of the method: (§2)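 Female BALB/c nude mice, 6-8 weeks, 20-22 g, injected subcutaneously with 5×10^6 MCF-7 or MDA-MB-231 cells. At 100 mm³ tumor volume (V = L×W²/2), split into four groups: 25, 50 or 100 mg/kg intragastric once daily for 24 or 27 days, or vehicle. Tumor volume and body weight measured every 3 days; tumors excised and weighed at end. MCF-7 n=7, MDA-MB-231 n=6 per group.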

[3] = molecular target: T1, Bromodomain-containing protein 4; test: Inhibition of recombinant human BRD4 bromodomain-2 (342 to 460 residues) expressed in Escherichia coli expression system after 120 mins by TR-FRET assay
[4] = tested on: MCF7; test: Induction of autophagy in human MCF7 cells assessed as downregulation of p62/SQSTM1 expression at 1.5 uM in presence of ATG5 siRNA by Western blot analysis; format: functional, cell-based
[5] = tested on: MCF7; test: Induction of autophagy in human MCF7 cells assessed as upregulation of beclin1 expression at 1.5 uM measured up to 36 hrs by Western blot analysis; format: functional, cell-based
Summary of the method: (§3)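 MCF-7 (1.5 µM) or MDA-MB-231 (3 µM) cells treated for indicated times. Adherent and floating cells lysed in RIPA with 1 mM PMSF, 4°C for 1 h. Equal protein run on 10-15% SDS-PAGE, transferred to PVDF, blocked with milk or BSA, probed with primary then HRP secondary antibodies, ECL detection; β-actin as loading control.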

[6] = tested on: MCF7; test: Induction of autophagy in human MCF7 cells assessed as increase in LC3-2 expression at 1.5 uM by Western blot analysis; format: functional, cell-based; settings: TDE = time-dependent effect; summary of the method: as §3
[7] = molecular target: T1, Bromodomain-containing protein 4; test: Inhibition of BRD4 in human MCF7 cells assessed as increase in ULK1 phosphorylation at ser317 at 1.5 uM up to 36 hrs by Western blot analysis; format: cell-based
Summary of the method: (§4)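 MCF-7 (1.5 μM) or MDA-MB-231 (3 μM) cells treated for indicated times. Adherent and floating cells lysed in RIPA with 1 mM PMSF. Equal protein run on 10-15% SDS-PAGE, blotted to PVDF, blocked in milk or BSA, HRP/ECL detection. β-actin loading control.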

[8] = tested on: MDA-MB-468; test: Induction of autophagy in human MDA-MB-468 cells assessed as upregulation of beclin1 expression measured up to 48 hrs by Western blot analysis; format: functional, cell-based
[9] = molecular target: T1, Bromodomain-containing protein 4; test: Inhibition of BRD4 interaction with p53 in human MDA-MB-231 cells at 3 uM by co-immunoprecipitation assay; format: cell-based; summary of the method: as §1
[10] = tested on: MDA-MB-231; test: Effect on mTOR expression in human MDA-MB-231 cells at 3 uM measured up to 36 hrs by Western blot analysis; format: ADME, cell-based; settings: mda-mb-231, 36 h; summary of the method: as §3
[11] = tested on: Mus musculus; test: Induction of cleavage of caspase-3 in BALB/c mouse xenografted with human MCF7 cells at 100 mg/kg, ig administered once a day for 24 days by Western blot analysis; format: functional, organism-based
Summary of the method: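 Female BALB/c nude mice (6-8 weeks) given 5×10^6 MCF-7 or MDA-MB-231 cells subcutaneously. At 100 mm3 tumours, dosed intragastrically once daily (25, 50, 100 mg/kg, or vehicle) for 24 or 27 days. Excised tumours lysed and probed by western blot for caspase-3 cleavage.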

[12] = molecular target: T1, Bromodomain-containing protein 4; test: Inhibition of BRD4 in human MCF7 cells assessed as reduction in ULK1 protein expression at 1.5 uM up to 36 hrs by Western blot analysis; format: cell-based; summary of the method: as §4
[13] = molecular target: T1, Bromodomain-containing protein 4; test: Inhibition of BRD4 in human MDA-MB-231 cells assessed as downregulation of c-Myc expression at 3 uM measured up to 36 hrs by Western blot analysis; format: cell-based; summary of the method: as §4
[14] = tested on: MDA-MB-231; test: Induction of autophagy in GFP-LC3 fused human MDA-MB-231 cells assessed as increase in LC3 puncta at 3 uM by fluorescence microscopy; format: functional, cell-based
Summary of the method: (§5)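 MCF-7 or MDA-MB-231 cells transfected with eGFP-LC3 plasmid, then treated with 1.5 or 3 µM respectively for 24 h. LC3 puncta viewed by fluorescence microscopy.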

[15] = tested on: MDA-MB-231; test: Antitumor activity against human MDA-MB-231 cells xenografted in ig dosed nude BALB/c mouse assessed as tumor growth inhibition administered once a day for 27 days measured every 3 days relative to control; format: functional, organism-based; summary of the method: as §2
[16] = tested on: Mus musculus; test: Toxicity in BALB/c mouse xenografted with human MDA-MB-231 cells assessed as effect on body weight at 25 to 100 mg/kg, ig administered once a day for […] measured every 3 days; format: organism-based; settings: in vivo, po
Summary of the method: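 Female BALB/c nude mice (6-8 weeks, 20-22 g) with subcutaneous MCF-7 or MDA-MB-231 xenografts (5×10^6 cells). At 100 mm3, given 25, 50 or 100 mg/kg intragastrically once daily, or vehicle, for 24 or 27 days. Body weight recorded every 3 days. MCF-7 n=7, MDA-MB-231 n=6 per group.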

[17] = tested on: MCF7; test: Induction of autophagy in human MCF7 cells assessed as downregulation of p62/SQSTM1 expression at 1.5 uM measured up to 36 hrs by Western blot analysis; format: functional, cell-based; summary of the method: as §3
[18] = tested on: MDA-MB-231; test: Antiproliferative activity against human MDA-MB-231 cells after 24 hrs by MTT assay; format: functional, cell-based; settings: MDA-MB-231, 24 h
[19] = tested on: MDA-MB-231; test: Antitumor activity against human MDA-MB-231 cells xenografted in nude BALB/c mouse assessed as tumor growth inhibition at 25 to 100 mg/kg, ig administered once a day for 27 days measured every 3 days relative to control; format: functional; summary of the method: as §2
[20] = molecular target: T1, Bromodomain-containing protein 4; test: Inhibition of BRD4 in human MCF7 cells assessed as downregulation of c-Myc expression at 1.5 uM measured up to 36 hrs by Western blot analysis; format: cell-based; summary of the method: as §4
[21] = tested on: MCF7; test: Induction of autophagy in GFP-LC3 fused human MCF7 cells assessed as increase in LC3 puncta at 1.5 uM by fluorescence microscopy; format: functional, cell-based; summary of the method: as §5
[22] = molecular target: T1, Bromodomain-containing protein 4; test: Inhibition of His/thioredoxin-tagged human recombinant BRD4 bromodomain-1 (43 to 166 residues) expressed in Escherichia coli BL21 Star (DE3) pre-incubated for 30 mins followed by biotinylated histone peptide H4 addition measured after 30 mins by AlphaScreen assay
[23] = tested on: MDA-MB-231; test: Inhibition of BRD4 protein expression in human MDA-MB-231 cells at 3 uM measured up to 36 hrs by Western blot analysis; format: functional, cell-based; summary of the method: as §4

Question: Which inhibition [1] does the source give for `Cc1cc(-c2nc3sc4c(c3c(=O)[nH]2)CCN(C)C4)cc(C)c1O` here?
Answer: The inhibition was “Active”.

Question: And the TGI [2]?
Answer: The TGI was 80%.

Question: What about the IC50 [3] of the same molecule?
Answer: Its IC50 is 930 nM.

Question: What about the Activity [4] of the same molecule?
Answer: Its Activity is “inactive”.

Question: And the Activity [5]?
Answer: The Activity was “Active”.

Question: And the Activity [6]?
Answer: Its Activity is “Tde”.

Question: What about the inhibition [7] of the same molecule?
Answer: The inhibition was “Active”.

Question: And the Activity [8]?
Answer: The Activity was “inactive”.

Question: What about the inhibition [9] of the same molecule?
Answer: The inhibition was “inactive”.

Question: What about the Activity [10] of the same molecule?
Answer: The Activity was “Non-Toxic”.

Question: And the Activity [11]?
Answer: The Activity was “Active”.

Question: What about the inhibition [12] of the same molecule?
Answer: Its inhibition is “Active”.

Question: What about the inhibition [13] of the same molecule?
Answer: The inhibition was “Active”.

Question: And the Activity [14]?
Answer: The Activity was “Active”.

Question: And the TGI [15]?
Answer: Its TGI is “Dose-dependent effect”.

Question: What about the Activity [16] of the same molecule?
Answer: The Activity was “Non-Toxic”.

Question: What about the Activity [17] of the same molecule?
Answer: The Activity was “Active”.

Question: And the IC50 [18]?
Answer: Its IC50 is 3270 nM.

Question: What about the TGI [19] of the same molecule?
Answer: Its TGI is 76%.

Question: And the inhibition [20]?
Answer: Its inhibition is “Active”.

Question: What about the Activity [21] of the same molecule?
Answer: Its Activity is “Active”.

Question: What about the IC50 [22] of the same molecule?
Answer: Its IC50 is 430 nM.

Question: And the inhibition [23]?
Answer: Its inhibition is “Active”.
